Columns and labels:
[1] = Cell viability in parental Huh7.5 cells by MTS assay; assay type: cell-based; conditions: human, parental Huh7.5 cells, Huh7.5 Cytotoxicity (%)
Method in brief: (§1)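 Cytotoxicity was run in parallel with the HCV replicon assays, using parental Huh7.5 cells at 37 °C and 5% CO2. Cells were seeded at 1 × 10^4 cells/well and exposed 8 h later to test compound at 100 μM or to matching DMSO for 42 h. Viability was read by the colorimetric MTS assay.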

[2] = system: HCV RNA replication of genotype 1b (Huh7/Rep-Feo1b); experiment: HCV 1b replicon luciferase reporter assay; assay type: cell-based, Hepatitis C virus genotype 1b; conditions: Huh7/Rep-Feo1b cells, 100 μM, 42 h
[3] = system: HCV RNA replication of genotype 2a (Huh7.5-FGR-JC1-Rluc2A); experiment: HCV 2a replicon luciferase reporter assay; assay type: cell-based, Hepatitis C virus genotype 2a; conditions: Huh7.5-FGR-JC1-Rluc2A cells, 100 μM, 42 h
[4] = target: intracellular HCV NS5B RdRp activity (Hepatitis C virus genotype 1b, UniProt P26663); experiment: BHK-NS5B-FRLuc reporter: intracellular NS5B RdRp activity; assay type: cell-based; conditions: 100 μM, 42 h, percent of DMSO controls
Chain of intracellular HCV NS5B RdRp activity (P26663 2420-3010): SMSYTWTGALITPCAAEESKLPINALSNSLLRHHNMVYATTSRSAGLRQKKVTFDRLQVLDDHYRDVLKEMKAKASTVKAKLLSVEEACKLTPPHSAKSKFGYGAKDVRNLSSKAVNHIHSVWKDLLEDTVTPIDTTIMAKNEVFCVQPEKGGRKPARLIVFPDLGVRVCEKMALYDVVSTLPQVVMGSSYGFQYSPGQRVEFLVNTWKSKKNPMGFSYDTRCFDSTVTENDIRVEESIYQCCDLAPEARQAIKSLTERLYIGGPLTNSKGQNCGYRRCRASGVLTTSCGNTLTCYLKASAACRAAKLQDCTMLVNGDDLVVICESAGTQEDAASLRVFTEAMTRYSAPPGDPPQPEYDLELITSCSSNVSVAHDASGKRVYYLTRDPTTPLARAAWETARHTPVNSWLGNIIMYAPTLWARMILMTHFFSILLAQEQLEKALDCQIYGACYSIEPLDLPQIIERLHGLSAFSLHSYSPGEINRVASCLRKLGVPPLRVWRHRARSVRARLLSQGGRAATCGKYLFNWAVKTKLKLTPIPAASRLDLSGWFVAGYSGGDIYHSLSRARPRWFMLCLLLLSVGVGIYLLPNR
Method in brief: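 BHK cells stably expressing NS5B and carrying a bicistronic (+)FLuc-(−)UTR-RLuc reporter were grown in DMEM with 10% FBS, antibiotic-antimycotic, nonessential amino acids, 1 mg/mL G418 and […] at 37 °C and 5% CO2. Cells were seeded at 1 × 10^4 cells/well and dosed 8 h later with 100 μM test compound. Cells were lysed 42 h after treatment and read by dual luciferase. Activity is the percent reduction in RLuc/FLuc versus DMSO controls.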

Huh7.5 cells = experiment: Cell viability in parental Huh7.5 cells by MTS assay; assay type: cell-based; conditions: 100 μM, 42 h
Method in brief: as §1

[5] = system: BHK-NS5B-FRLuc reporter cells; assay type: cell-based; conditions: 100 μM, 42 h, firefly luciferase versus DMSO controls

| Compound | cytotoxicity at 42 h, 100 µM [1] | 1b Replicon reporter Inhibition (%) [2] | 2a Replicon reporter Inhibition (%) [3] | BHK-NS5B FR Luc Inhibition (%) [4] | Huh7.5 Cytotoxicity (%) (Huh7.5 cells) | BHK-NS5B FR Luc Cytotoxicity (%) [5] |
| --- | --- | --- | --- | --- | --- | --- |
| O=C(CCl)Nc1nnc(-c2ccc(Cl)cc2)s1 [Compound 6, 2-Chloro-N-[5-(4-chlorophenyl)-1,3,4-thiadiazol-2-yl]acet-amide] | > 70% | near complete inhibition | near complete inhibition | – | – | – |
| O=C1N/C(=N\c2nnc(-c3ccc(Cl)cc3)s2)S/C1=C\c1ccc(Cl)cc1Cl [Compound 23, 2-[[5-(4-Chlorophenyl)-1,3,4-thiadiazol-2-yl]imino]-5-(2,4-dichlorobenzylidene)-1,3-thiazolidin-4-one] | 0% | n.i. | n.i. | n.i. | – | – |
| Nc1nnc(-c2ccc(Cl)cc2)s1 [Compound 4, 2-Amino-5-(4-chlorophenyl)-1,3,4-thiadiazole] | – | – | – | did not inhibit and n.i. | – | – |
| O=C1N/C(=N\c2nnc(-c3ccc(F)cc3)s2)S/C1=C\c1c(F)cccc1Cl [Compound 12, 2-[[5-(4-Fluorophenyl)-1,3,4-thiadiazol-2-yl]imino]-5-(2-chloro-6-fluoro-benzylidene)-1,3-thiazolidin-4-one] | > 70% | near complete inhibition | near complete inhibition | – | – | – |
| 2-[[5-(4-Fluorophenyl)-1,3,4-thiadiazol-2-yl]imino]-5-(4-nitrobenzylidene)-1,3-thiazolidin-4-one [Compound 16] | – | 87.7 ± 1.4% | 93.2 ±1.7% | no inhibition and n.i | 63.0 ± 4.4% | 73.7 ± 8.6% |
| O=C1N/C(=N\c2nnc(-c3ccc(F)cc3)s2)S/C1=C\c1ccc(Cl)cc1Cl [Compound 14, 2-[[5-(4-Fluorophenyl)-1,3,4-thiadiazol-2-yl]imino]-5-(2,4-dichlorobenzylidene)-1,3-thiazolidin-4-one] | – | – | – | n.i | – | – |
| 2-[[5-(4-Fluorophenyl)-1,3,4-thiadiazol-2-yl]imino]-5-(2,6-dimethoxybenzylidene)-1,3-thiazolidin-4-one [Compound 17] | – | 51.2 ± 6.3% | 50.4 ± 5.2% | 7.0 ± 1.8% | 13.9 ± 1.6% | – |
| Nc1nnc(-c2ccc(F)cc2)s1 [Compound 3, 2-Amino-5-(4-fluorophenyl)-1,3,4-thiadiazole] | – | – | – | – | – | 0.0% |
| O=C(CCl)Nc1nnc(-c2ccc(F)cc2)s1 [Compound 5, 2-Chloro-N-[5-(4-fluorophenyl)-1,3,4-thiadiazol-2-yl]acet-amide] | > 70% | near complete inhibition | near complete inhibition | – | – | – |
| O=C1N/C(=N\c2nnc(-c3ccc(Cl)cc3)s2)S/C1=C\c1ccc(F)cc1 [Compound 20, 2-[[5-(4-Chlorophenyl)-1,3,4-thiadiazol-2-yl]imino]-5-(4-fluorobenzylidene)-1,3-thiazolidin-4-one] | – | – | – | no inhibition and n.i | – | – |
| COc1cccc(OC)c1/C=C1\S/C(=N/c2nnc(-c3ccc(Cl)cc3)s2)NC1=O [Compound 25, 2-[[5-(4-Chlorophenyl)-1,3,4-thiadiazol-2-yl]imino]-5-(2,6-dimethoxy-benzylidene)-1,3-thiazolidin-4-one] | > 70% | near complete inhibition | near complete inhibition | – | – | – |
| O=C1CS/C(=N/c2nnc(-c3ccc(F)cc3)s2)N1 [Compound 7, 2-[[5-(4-Fluorophenyl)-1,3,4-thiadiazol-2-yl]imino]-1,3-thiazolidine-4-one] | – | – | – | – | – | 0.0% |
| O=C1N/C(=N\c2nnc(-c3ccc(Cl)cc3)s2)S/C1=C\c1c(Cl)cccc1Cl [Compound 24, 2-[[5-(4-Chlorophenyl)-1,3,4-thiadiazol-2-yl]imino]-5-(2,6-dichlorobenzylidene)-1,3-thiazolidin-4-one] | > 70% | near complete inhibition | near complete inhibition | – | – | – |
| O=C1N/C(=N\c2nnc(-c3ccc(Cl)cc3)s2)S/C1=C\c1c(F)cccc1Cl [Compound 21, 2-[[5-(4-Chlorophenyl)-1,3,4-thiadiazol-2-yl]imino]-5-(2-chloro-6-fluoro-benzylidene)-1,3-thiazolidin-4-one] | 0% | n.i. | n.i. | n.i. | – | – |
| O=C1N/C(=N\c2nnc(-c3ccc(F)cc3)s2)S/C1=C\c1c(Cl)cccc1Cl [Compound 15, 2-[[5-(4-Fluorophenyl)-1,3,4-thiadiazol-2-yl]imino]-5-(2,6-dichlorobenzylidene)-1,3-thiazolidin-4-one] | > 70% | near complete inhibition | near complete inhibition | – | – | – |
| O=C1N/C(=N\c2nnc(-c3ccc(Cl)cc3)s2)S/C1=C\c1ccccc1Cl [Compound 22, 2-[[5-(4-Chlorophenyl)-1,3,4-thiadiazol-2-yl]imino]-5-(2-chlorobenzylidene)-1,3-thiazolidin-4-one] | 0% | n.i. | n.i. | n.i. | – | – |
